The target of assay [1] is Fatty-acid amide hydrolase 1 (Homo sapiens, UniProt O00519). The assay can be described thus: Inhibition of recombinant FAAH transfected in HEK293T cells by SDS-PAGE using rhodamine-tagged FP probe. It counts as cell-based, HEK-293T. The method, boiled down:
(§1)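 HEK293T cells were transfected with cDNA for the target hydrolase. The transfected proteome was treated with inhibitor across 0.01-100 μM, then labeled with rhodamine-tagged fluorophosphonate probe (FP-Rh). Loss of probe labeling was read to give IC50. Values are means ± standard errors of three independent experiments.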

The target in assay [2] is Neutral cholesterol ester hydrolase 1 (Homo sapiens, UniProt Q6PIU2). Briefly: Inhibition of recombinant KIAA1363 transfected in HEK293T cells by SDS-PAGE using rhodamine-tagged FP probe. The assay is classed as cell-based, HEK-293T. Summed up: as §1
Chain of Neutral cholesterol ester hydrolase 1 (Q6PIU2 whole entry): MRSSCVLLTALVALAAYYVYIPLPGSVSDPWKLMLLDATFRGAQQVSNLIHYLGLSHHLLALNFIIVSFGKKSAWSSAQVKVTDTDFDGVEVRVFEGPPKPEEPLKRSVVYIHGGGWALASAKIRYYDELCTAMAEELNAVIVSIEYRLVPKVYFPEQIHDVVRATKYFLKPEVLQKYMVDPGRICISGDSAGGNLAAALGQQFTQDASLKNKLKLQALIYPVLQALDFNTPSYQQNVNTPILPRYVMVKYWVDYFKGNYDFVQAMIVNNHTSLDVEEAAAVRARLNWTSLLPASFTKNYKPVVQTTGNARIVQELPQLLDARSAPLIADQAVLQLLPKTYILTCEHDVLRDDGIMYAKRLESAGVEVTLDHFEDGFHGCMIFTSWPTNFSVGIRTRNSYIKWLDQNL
Assay [3] concerns the target Monoglyceride lipase (Mus musculus) (UniProt O35678). Briefly: Inhibition of MAGL in mouse brain at 0.01 to 100 uM treated for 30 mins by SDS-PAGE using rhodamine-tagged FP probe. It counts as tissue-based. Summed up: (§2)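 Mouse brain membrane proteome preincubated with inhibitor across 0.01-100 μM for 30 min. A rhodamine-tagged fluorophosphonate probe (FP-Rh) was then added for 60 min. Samples were resolved by SDS-PAGE, and probe labeling of each hydrolase band was read by in-gel fluorescence scanning.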

Assay [4] concerns the target T1, Diacylglycerol lipase-beta (Mus musculus) (UniProt Q91WC9).
T1 sequence (whole entry): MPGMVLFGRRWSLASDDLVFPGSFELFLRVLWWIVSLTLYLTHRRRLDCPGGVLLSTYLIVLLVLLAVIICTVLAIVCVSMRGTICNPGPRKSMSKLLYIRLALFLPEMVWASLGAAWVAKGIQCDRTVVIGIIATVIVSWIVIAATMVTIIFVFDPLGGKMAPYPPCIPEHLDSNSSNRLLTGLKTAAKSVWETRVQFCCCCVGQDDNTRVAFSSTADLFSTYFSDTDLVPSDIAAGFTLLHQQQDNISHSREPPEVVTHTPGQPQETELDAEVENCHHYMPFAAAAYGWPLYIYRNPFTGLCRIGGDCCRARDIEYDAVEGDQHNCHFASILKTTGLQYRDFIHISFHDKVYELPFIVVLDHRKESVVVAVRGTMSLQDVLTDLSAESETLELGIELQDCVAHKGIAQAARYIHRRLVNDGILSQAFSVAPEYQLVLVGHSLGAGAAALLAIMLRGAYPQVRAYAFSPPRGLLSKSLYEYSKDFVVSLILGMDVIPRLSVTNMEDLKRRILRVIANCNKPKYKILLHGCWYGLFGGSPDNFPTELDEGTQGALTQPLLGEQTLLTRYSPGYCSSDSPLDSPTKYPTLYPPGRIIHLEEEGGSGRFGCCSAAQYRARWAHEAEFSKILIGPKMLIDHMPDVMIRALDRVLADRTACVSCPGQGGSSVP
The assay can be described thus: Inhibition of DAGLbeta in mouse brain assessed as >15 average spectral count at 5 uM treated for 30 mins by ABPP-MudPIT assay. It counts as tissue-based.

For assay [5], the target named is Lysophosphatidylserine lipase ABHD12 (Homo sapiens, UniProt Q8N2K0). Briefly: Inhibition of recombinant ABHD12 transfected in HEK293T cells by SDS-PAGE using rhodamine-tagged FP probe. It counts as cell-based, HEK-293T. The method, boiled down: as §1
Chain of Lysophosphatidylserine lipase ABHD12 (Q8N2K0 whole entry): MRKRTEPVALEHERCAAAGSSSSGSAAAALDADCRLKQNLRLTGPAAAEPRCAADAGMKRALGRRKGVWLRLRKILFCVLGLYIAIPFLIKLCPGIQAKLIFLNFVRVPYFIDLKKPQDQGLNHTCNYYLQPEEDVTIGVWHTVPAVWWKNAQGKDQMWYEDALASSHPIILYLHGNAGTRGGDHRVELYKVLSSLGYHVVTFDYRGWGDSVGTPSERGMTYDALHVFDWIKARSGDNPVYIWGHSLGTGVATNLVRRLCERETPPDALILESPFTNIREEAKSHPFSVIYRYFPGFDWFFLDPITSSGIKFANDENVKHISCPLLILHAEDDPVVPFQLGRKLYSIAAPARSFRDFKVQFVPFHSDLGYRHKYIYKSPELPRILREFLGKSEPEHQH
In assay [6] the target is T2, Lysophosphatidylserine lipase ABHD12 (Mus musculus) (UniProt Q99LR1).
T2 sequence (whole entry): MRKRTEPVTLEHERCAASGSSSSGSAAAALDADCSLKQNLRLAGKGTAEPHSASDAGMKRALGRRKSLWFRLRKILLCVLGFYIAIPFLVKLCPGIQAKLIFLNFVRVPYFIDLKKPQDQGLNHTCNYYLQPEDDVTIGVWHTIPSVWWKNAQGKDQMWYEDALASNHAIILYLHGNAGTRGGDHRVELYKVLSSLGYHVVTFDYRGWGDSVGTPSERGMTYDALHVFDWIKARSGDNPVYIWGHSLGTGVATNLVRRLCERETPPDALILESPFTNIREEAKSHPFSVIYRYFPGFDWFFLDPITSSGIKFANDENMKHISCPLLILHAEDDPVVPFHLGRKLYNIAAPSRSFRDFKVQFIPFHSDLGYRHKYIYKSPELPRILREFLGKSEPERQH
Briefly: Inhibition of ABHD12 in mouse brain at 0.01 to 100 uM treated for 30 mins by SDS-PAGE using rhodamine-tagged FP probe. It counts as tissue-based. Summed up: as §2

Assay [7] deals with T1, Diacylglycerol lipase-beta (Mus musculus). The assay can be described thus: Inhibition of DAGLbeta in mouse brain assessed as >15 average spectral count at 50 uM treated for 30 mins by ABPP-MudPIT assay. The assay is classed as tissue-based.
Assay [8] addresses T3, Diacylglycerol lipase-alpha (Mus musculus) (UniProt Q6WQJ1).
T3 sequence (whole entry): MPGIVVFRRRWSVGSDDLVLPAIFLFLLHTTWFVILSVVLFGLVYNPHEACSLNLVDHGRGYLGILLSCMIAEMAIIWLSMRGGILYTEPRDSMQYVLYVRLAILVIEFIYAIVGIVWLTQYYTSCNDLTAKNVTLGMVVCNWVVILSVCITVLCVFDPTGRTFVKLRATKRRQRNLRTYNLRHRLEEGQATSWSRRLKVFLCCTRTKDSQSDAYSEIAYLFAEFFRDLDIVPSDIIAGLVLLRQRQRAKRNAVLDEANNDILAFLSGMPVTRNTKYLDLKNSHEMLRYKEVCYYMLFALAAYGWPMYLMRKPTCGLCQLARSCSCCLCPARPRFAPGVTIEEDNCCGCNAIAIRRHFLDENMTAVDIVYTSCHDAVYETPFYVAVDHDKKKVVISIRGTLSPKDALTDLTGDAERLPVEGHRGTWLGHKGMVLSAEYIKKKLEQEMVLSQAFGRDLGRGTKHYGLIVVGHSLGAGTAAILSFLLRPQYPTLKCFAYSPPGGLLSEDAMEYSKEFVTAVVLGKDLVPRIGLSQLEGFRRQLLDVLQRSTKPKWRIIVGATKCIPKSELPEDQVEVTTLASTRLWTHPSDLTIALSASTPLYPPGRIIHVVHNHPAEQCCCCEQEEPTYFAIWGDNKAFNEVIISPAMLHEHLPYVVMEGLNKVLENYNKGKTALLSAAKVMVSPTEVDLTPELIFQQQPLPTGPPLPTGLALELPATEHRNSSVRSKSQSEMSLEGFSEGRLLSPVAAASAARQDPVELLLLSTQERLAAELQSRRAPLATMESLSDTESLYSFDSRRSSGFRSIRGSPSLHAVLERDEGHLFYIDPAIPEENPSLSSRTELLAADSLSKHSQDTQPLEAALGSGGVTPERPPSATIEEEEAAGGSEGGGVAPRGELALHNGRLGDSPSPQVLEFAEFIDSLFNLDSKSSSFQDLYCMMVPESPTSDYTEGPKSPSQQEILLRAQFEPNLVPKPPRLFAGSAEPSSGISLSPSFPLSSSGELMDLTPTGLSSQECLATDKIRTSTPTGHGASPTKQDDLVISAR
Briefly: Inhibition of DAGLalpha in mouse brain assessed as >15 average spectral count at 5 uM treated for 30 mins by ABPP-MudPIT assay. It counts as tissue-based.

SMILES strings stand for the structures. Active and inactive are the calls of the source. The calls are words filed in the database; no cut-off is given here. Bounds are passed on as bounds.

Chain of Monoglyceride lipase (Mus musculus) (O35678 whole entry): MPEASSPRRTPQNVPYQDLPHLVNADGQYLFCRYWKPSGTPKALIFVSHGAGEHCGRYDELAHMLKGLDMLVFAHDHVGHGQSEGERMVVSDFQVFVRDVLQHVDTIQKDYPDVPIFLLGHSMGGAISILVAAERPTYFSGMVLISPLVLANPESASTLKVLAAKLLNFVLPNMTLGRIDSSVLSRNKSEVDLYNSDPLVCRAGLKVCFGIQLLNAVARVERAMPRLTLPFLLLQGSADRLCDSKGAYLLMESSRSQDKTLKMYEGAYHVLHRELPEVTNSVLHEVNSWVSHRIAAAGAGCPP
Chain of Fatty-acid amide hydrolase 1 (O00519 whole entry): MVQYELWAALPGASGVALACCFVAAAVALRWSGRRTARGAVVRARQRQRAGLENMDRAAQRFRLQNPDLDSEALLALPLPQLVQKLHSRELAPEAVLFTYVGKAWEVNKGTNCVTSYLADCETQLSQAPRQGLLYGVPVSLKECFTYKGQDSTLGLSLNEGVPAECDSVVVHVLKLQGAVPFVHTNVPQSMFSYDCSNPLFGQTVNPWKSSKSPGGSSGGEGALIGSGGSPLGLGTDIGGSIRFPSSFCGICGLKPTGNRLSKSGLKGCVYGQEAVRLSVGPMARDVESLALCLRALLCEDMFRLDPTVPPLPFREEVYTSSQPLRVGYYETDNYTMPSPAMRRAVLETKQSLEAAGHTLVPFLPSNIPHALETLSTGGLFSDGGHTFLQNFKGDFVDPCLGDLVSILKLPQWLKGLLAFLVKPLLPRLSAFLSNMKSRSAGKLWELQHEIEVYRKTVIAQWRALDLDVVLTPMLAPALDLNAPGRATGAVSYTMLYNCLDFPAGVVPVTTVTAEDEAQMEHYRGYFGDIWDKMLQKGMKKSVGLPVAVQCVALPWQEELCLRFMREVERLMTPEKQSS

As for `CCCCCCCCCCC[C@@H](C[C@@H]1OC(=O)[C@H]1CCCCCC)OC(=O)[C@H](CC(C)C)NC=O` [ORLISTAT], the IC50 was greater than 100 µM in assay [1], greater than 100 µM in assay [2] and 0.08 µM in assay [5]. The outcome in assay [3] and in assay [6] was Active. Besides, the outcome in assay [4], in assay [7] and in assay [8] was inactive.
Consider `O=C(NCCCCCCNC(=O)ON=C1CCCCC1)ON=C1CCCCC1`, for which the IC50 in assay [1] is 70 µM; in assay [2], 10 µM; in assay [5] it was greater than 100 µM. Also, the outcome in assay [3] and in assay [6] was Active. For the same compound, the outcome in assay [4], in assay [7] and in assay [8] was inactive.

The IC50 is the midpoint of a concentration-inhibition curve.

Source of the values: ChEMBL document CHEMBL1151781, “Selectivity of inhibitors of endocannabinoid biosynthesis evaluated by activity-based protein profiling” (Bioorg Med Chem Lett, 2008).
